Assay outcomes (PubChem)
HSP90 refold inh – HSP90 refolding inhibition in rabbit reticulocyte lysate; inhibition, % at 5.6 µM; 290,000 tested, 0.91% active; luciferase refolding luminescence, 3 h;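 active = inhibition above the screen-wide mean plus 3 SD, computed separately per campaign, cut at about 16% in these data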;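 also: 0% = DMSO wells and 100% = 60 µM geldanamycin wells; inhibitors lower the luminescence because luciferase stays unfolded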
FLuc inh counter – inhibits firefly luciferase, flagging false hits in luciferase inhibition screens; inhibition, % at 10 µM; ATPLite firefly luciferase biochemical luminescence, 10 min; 200,000 tested, 1.5% active; P08659;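 active = inhibition above about 50% when tested at 10 µM, limit read from the data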
Target sequence (P08659 whole entry, looked up): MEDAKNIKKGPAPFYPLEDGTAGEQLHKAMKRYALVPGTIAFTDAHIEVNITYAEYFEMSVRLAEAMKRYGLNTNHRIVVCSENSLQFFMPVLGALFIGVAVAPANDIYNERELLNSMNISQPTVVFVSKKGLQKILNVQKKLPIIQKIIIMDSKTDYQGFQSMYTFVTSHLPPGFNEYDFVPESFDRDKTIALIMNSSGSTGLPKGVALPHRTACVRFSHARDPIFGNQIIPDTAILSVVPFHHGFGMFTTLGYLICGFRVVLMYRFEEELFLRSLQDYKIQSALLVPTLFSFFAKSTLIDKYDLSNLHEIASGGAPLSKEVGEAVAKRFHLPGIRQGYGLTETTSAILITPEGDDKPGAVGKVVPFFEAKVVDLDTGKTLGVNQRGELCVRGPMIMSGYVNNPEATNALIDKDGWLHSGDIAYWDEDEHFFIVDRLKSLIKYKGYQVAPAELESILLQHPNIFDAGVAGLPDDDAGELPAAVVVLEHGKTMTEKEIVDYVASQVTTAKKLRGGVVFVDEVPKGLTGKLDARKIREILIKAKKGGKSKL
C8 TRAIL sens – caspase-8 TRAIL sensitization. NB7+C8 cells + TRAIL, ATPlite viability luminescence. inhibition (viability loss, TRAIL sensitization), % at 10 µM. 360,000 tested, 1% active;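 active = compounds causing at least 50% loss of cell viability in the single-dose screen, relative to plate controls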
PPC-1+TRAIL kill – kills PPC-1 cancer cells in the presence of TRAIL; cell killing (% activity), % at 4 µM or 5 µM; PPC-1 cells + TRAIL, ATPLite viability luminescence; 220,000 tested, 0.41% active;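 active = cell killing above 50% in the first pass at 4 µM, then a duplicate retest at 5 µM averaging 50% or more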;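 also: plate controls were cells with TRAIL plus DMSO for no effect and medium-only wells lacking cells for full effect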
FLuc stim CS – affects firefly luciferase, flagging false hits in luciferase stimulation screens. ATPlite luciferase biochemical, luminescence, 10 min; 0 = ATP-free wells, 1 = DMSO control. activation factor at 10 µM. 200,000 tested, under 10 active;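 active = luciferase activation factor, scaled between plate controls, of at least 2 with compound at 10 µM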
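test system = cell-free luciferase reagent | medium = PBS as buffer for the ATP substrate | dosing = test compounds dosed from 2 mM stocks in 100% DMSO | incubation = 10 min at ambient temperature | detection = luminescence measurement of luciferase light output | benchmarks = low control with PBS replacing ATP, high control enzyme plus ATP without compound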
HSP90 inh confirm – confirmation of HSP90 inhibitors. shares compounds with HSP90 refold inh. rabbit reticulocyte lysate, luciferase refolding luminescence, 3 h. inhibition, % at 5.9 µM. 2,300 tested, 64% active. AID 1846; in the data active = inhibition above about 18%;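 also: 0% = vehicle wells and 100% = reference inhibitor wells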
FLuc counter – firefly luciferase inhibition, HSP90 counter-screen; inhibition, % at 5.9 µM; purified native firefly luciferase, luminescence; shares compounds with HSP90 refold inh; 2,300 tested, 48% active;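 active = inhibition above the mean inhibition of all tested sample wells plus 3 SD, cut at about 10% in these data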;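 also: 0% = DMSO with luciferase and 100% = wells lacking luciferase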
The depositor's hits bear a star; x = no result given. Rows were chosen to be rich in hits. Some 2% of all compounds tested hit in one or more screens of this group.

SMILES | HSP90 refold inh | FLuc inh counter | C8 TRAIL sens | PPC-1+TRAIL kill | FLuc stim CS | HSP90 inh confirm | FLuc counter
COc1ccc(-c2nc(C)c(C(C)=O)n2O)cc1 | -2 | 17 | 13 | 36 | 0.8 | x | x
COc1ccc(NC(=O)CC2SC(=N)N(c3ccccc3)C2=O)c(OC)c1 (stereo unspecified) | 1 | 0 | 15 | 12 | 1 | x | x
O=C(Nc1cccc2nsnc12)c1ccc(-c2cccc(Cl)c2)o1 | 17* | -1 | -9 | 2 | 1 | 2 | -9
CC1=C(C)C(=O)C(CCCCC#CCCCC#CCO)=C(C)C1=O | 5 | -5 | -2 | 21 | 1 | x | x
Cc1cccc(OCC(=O)Nc2nccs2)c1C | 27* | x | 42 | x | x | 29* | 14*
CC1CCN(c2ccc(/C=N\Nc3nncn3N)cc2[N+](=O)[O-])CC1 | 60* | 6 | -5 | 21 | 0.9 | -4 | -8
COc1ccc(/C=C/c2nc3ccccc3c(=O)o2)cc1 | 79* | x | 75* | x | x | 87* | 14*
CC(C)(C)n1cnc2cc(NC(=O)c3ccccc3)ccc21 | 5 | x | 46 | x | x | x | x
C[C@@H]1CN([C@@H](C)CO)C(=O)CCCn2nncc2CO[C@H]1CN(C)S(=O)(=O)c1cccs1 | x | x | -16 | x | x | x | x
C[C@H](CO)N1C[C@H](C)[C@H](CN(C)C(=O)Nc2cccc(Oc3ccccn3)c2)OCc2cnnn2CCCC1=O | x | x | 0 | x | x | x | x
Oc1cccc(/C=N/N=C/c2cccc(O)c2O)c1O | 25* | x | 22 | x | x | 71* | 74*
Cc1ncsc1C(=O)N1CCCC(C(=O)c2ccc3ccccc3c2)C1 (stereo unspecified) | 2 | x | 6 | x | x | x | x
Cc1cc(C(=O)CN2CCC(C)CC2)c(C)n1-c1ccccc1F | 53* | 30 | 19 | 12 | 0.7 | 58* | 28*
Cc1ccccc1NC(=O)c1ccc(NC(=O)C2CC(=O)OC23CCCCC3)cc1 (stereo unspecified) | -1 | -3 | -20 | 15 | 1 | x | x
COc1ccc(C(=O)Nn2c(SCC(=O)NC3CCCCC3)nc3ccccc3c2=O)cc1 | 62* | 58* | 38 | 48 | 0.4 | 71* | 65*
CCC(=O)N1CCc2cc(S(=O)(=O)N(CC)c3cccc(C)c3)ccc21 | 62* | -4 | 22 | 5 | 1 | -4 | -6
N/C(=N\NC(=O)Nc1ccccc1)c1ccccn1 | 32* | x | 13 | 5 | x | 9 | -1
COC(=O)c1sc(NC(=O)CSc2nnnn2-c2cccc(OC)c2)nc1C | 20* | -5 | -13 | -2 | 1 | 1 | -7
Cc1ccc(Cn2ccc(NC(=O)c3nn(C)cc3[N+](=O)[O-])n2)cc1 | 4 | -3 | 20 | 8 | 1 | x | x
CC#CC[N+](C)(C)CCCCCCCC | 0 | x | 9 | 2 | x | x | x
Cc1ccc(Nc2nc(N)nc(CN3CCN(c4ccccc4)CC3)n2)cc1Cl | 8 | -7 | 7 | 15 | 1.1 | x | x
CCn1ccc(C(=O)Nc2ccc3c(c2)CCC3)n1 | 19* | x | 26 | x | x | 30* | 15*
COc1ccc(Cl)cc1NC(=O)CSc1nnc(-c2ccco2)o1 | -3 | x | 8 | x | x | x | x
Cc1ccc(/C=N/Nc2ccc(Cl)c(C(=O)O)c2)s1 | 24* | 9 | -9 | 24 | 0.9 | 77* | 37*
C=CCn1c(C)cc(C(=O)CSc2nc3ccccc3[nH]2)c1C | 32* | 55* | 46 | 29 | 0.5 | 62* | 63*
SMILES | HSP90 refold inh | FLuc inh counter | C8 TRAIL sens | PPC-1+TRAIL kill | FLuc stim CS | HSP90 inh confirm | FLuc counter
CCc1ccc(/C=C2\SC(N3CCCC3)=NC2=O)cc1 | 26* | 22 | 1 | 13 | 0.8 | 12 | 12*
CCOC(=O)[C@]12CCC=C1N(CCC1=CCCCC1)C(=O)[C@H](CC(=O)NCc1ccc(OC)c(OC)c1)C2 | x | x | 0 | x | x | x | x
Nc1ccccc1SSc1ccccc1N | 11 | x | -1 | 2 | x | 36* | 8
C/C(=N\Nc1ccccn1)c1ccc(S(=O)(=O)NCc2ccco2)cc1 | -4 | -5 | 6 | 25 | 1.1 | x | x
O=c1ccn(Cc2ccccc2)c2ccccc12 | x | x | -5 | 13 | x | x | x
C[C@@H]1CN([C@H](C)CO)C(=O)c2cc(Br)cnc2O[C@H]1CN(C)C(=O)Cc1ccccc1 | x | x | -9 | x | x | x | x
CC(CC(=O)c1ccccc1)=NCC(O)CN=C(C)CC(=O)c1ccccc1 (stereo unspecified) | x | x | -2 | x | x | x | x
COCCn1c(C)cc(C(=O)COC(=O)c2ccc[nH]c2=O)c1C | 31* | 84* | 13 | 35 | 0.2 | 45* | 54*
